In brackets after ≈: the same amount, converted by molar mass.
Assays:
Assay type in all cases: functional
[1] = Growth inhibition of human Bre-04 cells after 48 hrs by SRB assay; conditions: Bre04, 48 h
Summary of the method: (§1)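 ATCC cancer lines (Bre-04 = MDA-MB-231, Lu-04 = NCI-H460, N-04 = SF-268), cultured per supplier instructions. Cells seeded in 96-well plates, incubated 16 h at 37 °C, then exposed to a range of compound concentrations for 48 h. Taxol served as positive control. Cytotoxicity read by colorimetric sulforhodamine B (SRB) chemosensitivity assay.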

[2] = Growth inhibition of human Lu-04 cells after 48 hrs by SRB assay; conditions: Lu04, 48 h; summary of the method: as §1
[3] = Growth inhibition of human N-04 cells after 48 hrs by SRB assay; conditions: N04, 48 h; summary of the method: as §1

Row | SMILES | GI50 [1] | GI50 [2] | GI50 [3]
1 | CS[C@]12COCN3c4ccccc4[C@]4(C[C@]5(SC)C(=O)N(C)[C@@](CO)(SC)C(=O)N5[C@@H]34)n3cc(c4ccccc43)C[C@](SC)(C(=O)N1C)N(C)C2=O [CHAETOCOCHIN A] | 4.1 µg/mL (≈ 5.24 µM) | 3.4 µg/mL (≈ 4.34 µM) | 7 µg/mL (≈ 8.94 µM)
2 | CS[C@@]1(CO)C(=O)N(C)[C@@](Cc2cn([C@]34C[C@]5(SC)C(=O)N(C)[C@@](CO)(SC)C(=O)N5[C@H]3Nc3ccccc34)c3ccccc23)(SC)C(=O)N1C | 0.06 µg/mL (≈ 0.0778 µM) | 0.05 µg/mL (≈ 0.0648 µM) | 0.2 µg/mL (≈ 0.259 µM)
3 | CS[C@@]1(CO)C(=O)N(C)[C@@](Cc2cn([C@]34C[C@@]56SS[C@@](CO)(C(=O)N5[C@H]3Nc3ccccc34)N(C)C6=O)c3ccccc23)(SC)C(=O)N1C [CHAETOCOCHIN C] | 0.4 µg/mL (≈ 0.54 µM) | 1.9 µg/mL (≈ 2.56 µM) | 0.4 µg/mL (≈ 0.54 µM)
4 | CC(=O)O[C@H]1C(=O)[C@@]2(C)[C@H]([C@H](OC(=O)c3ccccc3)[C@]3(O)C[C@H](OC(=O)[C@H](O)[C@@H](NC(=O)c4ccccc4)c4ccccc4)C(C)=C1C3(C)C)[C@]1(OC(C)=O)CO[C@@H]1C[C@@H]2O [PACLITAXEL] | 0.04 µg/mL (≈ 0.0468 µM) | 0.03 µg/mL (≈ 0.0351 µM) | 0.04 µg/mL (≈ 0.0468 µM)
